Experimental data reported in ChEMBL document CHEMBL4811251 (Eur J Med Chem, 2021).
pKi: −log10 of the molar value. One block for each compound: values may come before it. Active and inactive are the calls of the source. The calls are words filed in the database; no cut-off is given here.

Columns and labels:
MV4-11 = assay: Antiproliferative activity against human MV4-11 cells assessed as growth inhibition after 72 hrs by resazurin assay; type: functional
Summary of the method: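 MV4-11 cells kept at 37 °C with 5% CO2 in ATCC-recommended medium plus 10% FBS. In-house resazurin viability assay after 72 h exposure. GI50 reported as mean ± standard deviation from at least two replicates.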

CDK8/Cyclin C = CDK8/Cyclin C (Homo sapiens, UniProt P49336); assay: Inhibition of CDK8/Cyclin C (unknown origin) using RBER-CHKtide as substrate in presence of [33P]gammaATP incubated for 60 mins by microplate scintillation counter analysis
[1] = molecular target: CDK9/cyclin T1 (Homo sapiens) (UniProt O60563+P50750); assay: Inhibition of CDK9/Cyclin T1 (unknown origin) assessed as residual activity at 1 uM relative to control; type: protein-complex assay
[2] = molecular target: Glycogen synthase kinase-3 alpha (Homo sapiens) (UniProt P49840); assay: Inhibition of GSK3alpha (unknown origin) assessed as residual activity at 1 uM relative to control
[3] = molecular target: Protein kinase C theta (Homo sapiens) (UniProt Q04759); assay: Inhibition of PKC theta (unknown origin) assessed as residual activity at 1 uM relative to control
[4] = molecular target: Glycogen synthase kinase-3 beta (Homo sapiens) (UniProt P49841); assay: Inhibition of GSK3beta (unknown origin) assessed as residual activity at 1 uM relative to control
[5] = molecular target: Cyclin-dependent kinase 1/cyclin B1 (Homo sapiens) (UniProt P06493+P14635); assay: Inhibition of CDK1/Cyclin B (unknown origin) assessed as residual activity at 1 uM relative to control; type: protein-complex assay
[6] = Half life in BALB/c mouse at 2 mg/kg, iv measured upto 24 hrs by LC/MS/MS analysis; type: ADME, organism-based; conditions: in vivo
[7] = Clearance in Sprague-Dawley rat at 5 mg/kg, iv measured upto 24 hrs by LC/MS/MS analysis; type: ADME, organism-based; conditions: in vivo
[8] = Volume of distribution at steady state in Sprague-Dawley rat at 5 mg/kg, iv measured upto 24 hrs by LC/MS/MS analysis; type: ADME, organism-based; conditions: in vivo, read-out: Vdss
[9] = Half life in Sprague-Dawley rat at 5 mg/kg, iv measured upto 24 hrs by LC/MS/MS analysis; type: ADME, organism-based; conditions: in vivo
[10] = Oral bioavailability in BALB/c mouse at 10 mg/kg measured upto 24 hrs by LC/MS/MS analysis; type: ADME, organism-based; conditions: in vivo
[11] = Tmax in Sprague-Dawley rat at 5 mg/kg, iv measured upto 24 hrs by LC/MS/MS analysis; type: ADME, organism-based; conditions: in vivo
[12] = Volume of distribution at steady state in BALB/c mouse at 2 mg/kg, iv measured upto 24 hrs by LC/MS/MS analysis; type: ADME, organism-based; conditions: in vivo, read-out: Vdss
[13] = Tmax in BALB/c mouse at 10 mg/kg, po measured upto 24 hrs by LC/MS/MS analysis; type: ADME, organism-based; conditions: in vivo
[14] = AUC in Sprague-Dawley rat at 20 mg/kg, po measured upto 24 hrs by LC/MS/MS analysis; type: ADME, organism-based; parameters: route oral, dose 20 mg/kg, time <=24; conditions: in vivo
[15] = Half life in BALB/c mouse at 10 mg/kg, po measured upto 24 hrs by LC/MS/MS analysis; type: ADME, organism-based; conditions: in vivo
[16] = Cmax in BALB/c mouse at 2 mg/kg, iv measured upto 24 hrs by LC/MS/MS analysis; type: ADME, organism-based; parameters: route intravenous, dose 2 mg/kg, time <=24; conditions: in vivo
[17] = Cmax in BALB/c mouse at 10 mg/kg, po measured upto 24 hrs by LC/MS/MS analysis; type: ADME, organism-based; parameters: route oral, dose 10 mg/kg, time <=24; conditions: in vivo
[18] = AUC in BALB/c mouse at 10 mg/kg, po measured upto 24 hrs by LC/MS/MS analysis; type: ADME, organism-based; parameters: route oral, dose 10 mg/kg, time <=24; conditions: in vivo
[19] = Oral bioavailability in Sprague-Dawley rat at 20 mg/kg measured upto 24 hrs by LC/MS/MS analysis; type: ADME, organism-based; conditions: in vivo
[20] = Half life in Sprague-Dawley rat at 20 mg/kg, po measured upto 24 hrs by LC/MS/MS analysis; type: ADME, organism-based; conditions: in vivo
[21] = AUC in Sprague-Dawley rat at 5 mg/kg, iv measured upto 24 hrs by LC/MS/MS analysis; type: ADME, organism-based; parameters: route intravenous, dose 5 mg/kg, time <=24; conditions: in vivo
[22] = Tmax in BALB/c mouse at 2 mg/kg, iv measured upto 24 hrs by LC/MS/MS analysis; type: ADME, organism-based; conditions: in vivo
[23] = Tmax in Sprague-Dawley rat at 20 mg/kg, po measured upto 24 hrs by LC/MS/MS analysis; type: ADME, organism-based; conditions: in vivo
[24] = Cmax in Sprague-Dawley rat at 5 mg/kg, iv measured upto 24 hrs by LC/MS/MS analysis; type: ADME, organism-based; parameters: route intravenous, dose 5 mg/kg, time <=24; conditions: in vivo
[25] = Cmax in Sprague-Dawley rat at 20 mg/kg, po measured upto 24 hrs by LC/MS/MS analysis; type: ADME, organism-based; parameters: route oral, dose 20 mg/kg, time <=24; conditions: in vivo
[26] = AUC in BALB/c mouse at 2 mg/kg, iv measured upto 24 hrs by LC/MS/MS analysis; type: ADME, organism-based; parameters: route intravenous, dose 2 mg/kg, time <=24; conditions: in vivo
[27] = Clearance in BALB/c mouse at 2 mg/kg, iv measured upto 24 hrs by LC/MS/MS analysis; type: ADME, organism-based; conditions: in vivo

CDK8/Cyclin C, sequence (P49336 whole entry): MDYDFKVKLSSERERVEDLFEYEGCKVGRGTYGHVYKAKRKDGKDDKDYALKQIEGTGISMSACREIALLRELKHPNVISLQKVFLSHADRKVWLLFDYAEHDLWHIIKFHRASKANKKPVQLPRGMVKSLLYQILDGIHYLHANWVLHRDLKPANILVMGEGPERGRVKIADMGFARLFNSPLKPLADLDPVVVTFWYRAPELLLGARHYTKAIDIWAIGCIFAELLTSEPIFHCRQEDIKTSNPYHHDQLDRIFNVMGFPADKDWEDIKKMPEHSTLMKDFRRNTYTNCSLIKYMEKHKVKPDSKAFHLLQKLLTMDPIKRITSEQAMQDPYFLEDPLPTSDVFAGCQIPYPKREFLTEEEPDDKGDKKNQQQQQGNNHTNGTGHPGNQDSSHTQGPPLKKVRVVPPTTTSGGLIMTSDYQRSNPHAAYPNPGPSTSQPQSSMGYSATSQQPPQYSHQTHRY
CDK8/Cyclin C, sequence (P24863 whole entry, further chain): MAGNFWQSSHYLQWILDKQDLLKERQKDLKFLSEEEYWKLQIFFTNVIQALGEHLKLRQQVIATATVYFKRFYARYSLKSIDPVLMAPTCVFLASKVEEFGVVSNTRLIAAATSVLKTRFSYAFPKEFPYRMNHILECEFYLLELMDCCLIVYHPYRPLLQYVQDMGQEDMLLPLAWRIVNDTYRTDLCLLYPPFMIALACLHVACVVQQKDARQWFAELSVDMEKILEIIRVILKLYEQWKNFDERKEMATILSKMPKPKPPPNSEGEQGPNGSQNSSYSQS
Glycogen synthase kinase-3 alpha (Homo sapiens), sequence (P49840 2-483 limits assumed): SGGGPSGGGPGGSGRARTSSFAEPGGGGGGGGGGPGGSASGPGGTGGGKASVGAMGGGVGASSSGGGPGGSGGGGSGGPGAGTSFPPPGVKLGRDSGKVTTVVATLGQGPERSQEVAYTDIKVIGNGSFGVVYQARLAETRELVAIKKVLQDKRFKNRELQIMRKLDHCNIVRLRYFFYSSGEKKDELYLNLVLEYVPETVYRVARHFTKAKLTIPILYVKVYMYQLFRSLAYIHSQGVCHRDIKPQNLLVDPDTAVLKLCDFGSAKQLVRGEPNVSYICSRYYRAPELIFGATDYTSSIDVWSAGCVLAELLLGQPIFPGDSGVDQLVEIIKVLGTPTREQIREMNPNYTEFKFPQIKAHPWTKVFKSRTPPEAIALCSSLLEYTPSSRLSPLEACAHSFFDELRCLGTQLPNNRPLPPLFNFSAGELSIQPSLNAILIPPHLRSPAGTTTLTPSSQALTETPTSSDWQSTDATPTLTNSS
Protein kinase C theta (Homo sapiens), sequence (Q04759 whole entry, looked up): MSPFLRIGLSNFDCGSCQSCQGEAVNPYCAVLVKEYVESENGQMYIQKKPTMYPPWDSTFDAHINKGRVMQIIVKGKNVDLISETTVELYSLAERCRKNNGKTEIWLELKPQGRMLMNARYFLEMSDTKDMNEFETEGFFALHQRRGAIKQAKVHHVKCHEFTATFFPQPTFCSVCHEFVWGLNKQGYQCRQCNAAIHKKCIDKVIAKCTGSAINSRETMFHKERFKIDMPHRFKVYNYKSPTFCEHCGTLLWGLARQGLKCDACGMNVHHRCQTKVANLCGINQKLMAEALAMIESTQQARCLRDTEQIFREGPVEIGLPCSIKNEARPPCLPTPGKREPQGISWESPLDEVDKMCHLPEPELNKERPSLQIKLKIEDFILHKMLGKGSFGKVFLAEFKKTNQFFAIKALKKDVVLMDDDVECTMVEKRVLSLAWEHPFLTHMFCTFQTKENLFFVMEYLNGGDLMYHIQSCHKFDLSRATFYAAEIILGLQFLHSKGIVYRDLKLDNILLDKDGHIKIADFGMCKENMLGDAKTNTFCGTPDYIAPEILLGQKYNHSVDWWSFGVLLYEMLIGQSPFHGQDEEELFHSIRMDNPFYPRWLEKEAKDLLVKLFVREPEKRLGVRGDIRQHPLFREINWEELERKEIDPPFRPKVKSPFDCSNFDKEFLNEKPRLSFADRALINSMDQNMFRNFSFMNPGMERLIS
Glycogen synthase kinase-3 beta (Homo sapiens), sequence (P49841 whole entry, looked up): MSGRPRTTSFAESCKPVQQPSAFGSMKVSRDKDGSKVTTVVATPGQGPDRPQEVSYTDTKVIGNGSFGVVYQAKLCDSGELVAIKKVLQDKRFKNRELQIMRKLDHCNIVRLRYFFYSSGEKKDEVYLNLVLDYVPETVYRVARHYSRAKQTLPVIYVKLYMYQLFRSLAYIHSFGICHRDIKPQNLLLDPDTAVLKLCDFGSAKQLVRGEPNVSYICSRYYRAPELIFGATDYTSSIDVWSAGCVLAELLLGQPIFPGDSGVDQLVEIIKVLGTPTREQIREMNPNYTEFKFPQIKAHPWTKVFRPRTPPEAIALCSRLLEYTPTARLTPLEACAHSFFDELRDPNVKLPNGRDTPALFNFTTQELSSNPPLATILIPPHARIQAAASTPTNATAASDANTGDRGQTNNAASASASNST
Cyclin-dependent kinase 1/cyclin B1 (Homo sapiens), sequence (P06493 whole entry, looked up): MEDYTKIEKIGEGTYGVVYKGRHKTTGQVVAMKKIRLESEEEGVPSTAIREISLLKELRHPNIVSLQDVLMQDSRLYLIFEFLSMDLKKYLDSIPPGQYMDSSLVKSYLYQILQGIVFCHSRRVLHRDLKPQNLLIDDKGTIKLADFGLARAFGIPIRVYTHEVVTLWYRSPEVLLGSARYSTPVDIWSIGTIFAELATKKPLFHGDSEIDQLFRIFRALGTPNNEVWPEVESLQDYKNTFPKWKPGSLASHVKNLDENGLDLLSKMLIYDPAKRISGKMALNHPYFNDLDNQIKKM
Cyclin-dependent kinase 1/cyclin B1 (Homo sapiens), sequence (P14635 whole entry, looked up): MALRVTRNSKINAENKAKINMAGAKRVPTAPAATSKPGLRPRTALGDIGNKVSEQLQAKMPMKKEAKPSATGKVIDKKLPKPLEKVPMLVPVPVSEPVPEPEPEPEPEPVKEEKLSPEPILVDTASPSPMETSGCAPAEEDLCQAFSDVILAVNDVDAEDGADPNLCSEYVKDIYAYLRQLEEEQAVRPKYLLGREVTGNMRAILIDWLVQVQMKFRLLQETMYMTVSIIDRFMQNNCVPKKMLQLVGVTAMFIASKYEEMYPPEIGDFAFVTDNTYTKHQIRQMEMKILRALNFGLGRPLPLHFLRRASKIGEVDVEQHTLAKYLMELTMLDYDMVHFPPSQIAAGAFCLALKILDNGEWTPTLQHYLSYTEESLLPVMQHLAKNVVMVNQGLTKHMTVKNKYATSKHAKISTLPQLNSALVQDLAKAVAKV

Structure (SMILES): Cc1ccsc1-c1cncc(Cl)c1N1CCC2(CCNC2=O)CC1
GI50 (MV4-11): 910 nM
pKi (CDK8/Cyclin C): 8.10

Structure (SMILES): O=C1NCCC12CCN(c1c(Cl)cncc1-c1cnn(C(F)F)c1)CC2
GI50 (MV4-11): 6140 nM
pKi (CDK8/Cyclin C): 7.03

Structure (SMILES): O=C1NCCC12CCN(c1c(Cl)cncc1-c1ccc(CN3CCOCC3)s1)CC2
GI50 (MV4-11): 2960 nM
pKi (CDK8/Cyclin C): 7.49

Structure (SMILES): O=Cc1ccc(-c2cncc(Cl)c2N2CCC3(CCNC3=O)CC2)s1
GI50 (MV4-11): 750 nM
pKi (CDK8/Cyclin C): 7.17

Structure (SMILES): Cn1ncc2cc(-c3cnc(N)c(Cl)c3N3CCC4(CCNC4=O)CC3)ccc21
GI50 (MV4-11): 50 nM

Structure (SMILES): O=C1NCCC12CCN(c1c(Cl)cncc1-c1ccsc1)CC2
GI50 (MV4-11): 190 nM
pKi (CDK8/Cyclin C): 7.74

Structure (SMILES): O=C1NCCC12CCN(c1c(Cl)cncc1-c1cn[nH]c1)CC2
GI50 (MV4-11): 8520 nM
pKi (CDK8/Cyclin C): 6.60

Structure (SMILES): O=C1NCCC12CCN(c1c(Cl)cncc1-c1ccoc1)CC2
GI50 (MV4-11): 750 nM
pKi (CDK8/Cyclin C): 7.38

Structure (SMILES): Cc1csc(-c2cncc(Cl)c2N2CCC3(CCNC3=O)CC2)c1
GI50 (MV4-11): 650 nM
pKi (CDK8/Cyclin C): 8.00

Structure (SMILES): Cn1cc(-c2cncc(Cl)c2N2CCC3(CCNC3=O)CC2)cn1
GI50 (MV4-11): 5530 nM
pKi (CDK8/Cyclin C): 6.64

Structure (SMILES): CC(C)(C)OC(=O)N1CCN(Cc2ccc(-c3cncc(Cl)c3N3CCC4(CCNC4=O)CC3)s2)CC1
GI50 (MV4-11): 5150 nM
pKi (CDK8/Cyclin C): 7.34

Structure (SMILES): Cn1cccc1-c1cncc(Cl)c1N1CCC2(CCNC2=O)CC1
GI50 (MV4-11): 900 nM
pKi (CDK8/Cyclin C): 7.52

Structure (SMILES): O=C1NCCC12CCN(c1c(Cl)cncc1-c1ccc(CN3CCCC3)s1)CC2
GI50 (MV4-11): 3370 nM
pKi (CDK8/Cyclin C): 6.88

Structure (SMILES): CC(=O)c1ccc(-c2cncc(Cl)c2N2CCC3(CCNC3=O)CC2)s1
GI50 (MV4-11): 1440 nM
pKi (CDK8/Cyclin C): 7.18

Results, then the compound that gave them:

GI50 (MV4-11): 27100 nM
pKi (CDK8/Cyclin C): 6.07
Structure (SMILES): O=Cc1cscc1-c1cncc(Cl)c1N1CCC2(CCNC2=O)CC1

GI50 (MV4-11): 5190 nM
pKi (CDK8/Cyclin C): 7.09
Structure (SMILES): O=Cc1ccc(-c2cncc(Cl)c2N2CCC3(CCNC3=O)CC2)o1

GI50 (MV4-11): 560 nM
pKi (CDK8/Cyclin C): 7.85
Structure (SMILES): O=C1NCCC12CCN(c1c(Cl)cncc1-c1ccc(Cl)s1)CC2

GI50 (MV4-11): 28700 nM
pKi (CDK8/Cyclin C): 5.76
Structure (SMILES): O=Cc1sccc1-c1cncc(Cl)c1N1CCC2(CCNC2=O)CC1

GI50 (MV4-11): 1050 nM
pKi (CDK8/Cyclin C): 7.85
Structure (SMILES): O=C1NCCC12CCN(c1c(Cl)cncc1-c1cc[nH]c1)CC2

GI50 (MV4-11): 4010 nM
pKi (CDK8/Cyclin C): 6.97
Structure (SMILES): O=C1NCCC12CCN(c1c(Cl)cncc1-c1ccc(CN3CCCCC3)s1)CC2

Activity [1]: inactive
Activity [2]: 62%
Activity [3]: inactive
GI50 (MV4-11): 960 nM
pKi (CDK8/Cyclin C): 8.30
Activity [4]: 74%
Activity [5]: inactive
Structure (SMILES): O=C1NCCC12CCN(c1c(Cl)cncc1-c1ccc(-c3ccccc3)s1)CC2

GI50 (MV4-11): 650 nM
pKi (CDK8/Cyclin C): 8.00
Structure (SMILES): Cc1ccc(-c2cncc(Cl)c2N2CCC3(CCNC3=O)CC2)s1

GI50 (MV4-11): 5150 nM
pKi (CDK8/Cyclin C): 6.73
Structure (SMILES): O=Cc1cc(-c2cncc(Cl)c2N2CCC3(CCNC3=O)CC2)co1

GI50 (MV4-11): > 100000 nM
pKi (CDK8/Cyclin C): 5.33
Structure (SMILES): CC(=O)c1sccc1-c1cncc(Cl)c1N1CCC2(CCNC2=O)CC1

GI50 (MV4-11): 4950 nM
pKi (CDK8/Cyclin C): 7.66
Structure (SMILES): Cc1ccc(-c2cncc(Cl)c2N2CCC3(CCNC3=O)CC2)o1

GI50 (MV4-11): 940 nM
pKi (CDK8/Cyclin C): 7.59
Structure (SMILES): O=C1NCCC12CCN(c1c(Cl)cncc1-c1ccco1)CC2

GI50 (MV4-11): 2530 nM
pKi (CDK8/Cyclin C): 6.92
Structure (SMILES): Cc1cc(-c2cncc(Cl)c2N2CCC3(CCNC3=O)CC2)sc1C=O

GI50 (MV4-11): 480 nM
pKi (CDK8/Cyclin C): 8.00
Structure (SMILES): O=C1NCCC12CCN(c1c(Cl)cncc1-c1cccs1)CC2

GI50 (MV4-11): 730 nM
pKi (CDK8/Cyclin C): 7.28
Structure (SMILES): O=Cc1cc(-c2cncc(Cl)c2N2CCC3(CCNC3=O)CC2)cs1

GI50 (MV4-11): 2970 nM
pKi (CDK8/Cyclin C): 7.44
Structure (SMILES): CCOCOCc1ccc(-c2cncc(Cl)c2N2CCC3(CCNC3=O)CC2)o1

half-life [6]: 52.8 min
clearance [7]: 13.2 mL/min/kg
Vd [8]: 1.32 L/kg
half-life [9]: 265 min
bioavailability [10]: 28%
Tmax [11]: 9 min
Vd [12]: 1.6 L/kg
Tmax [13]: 10.8 min
AUC at 24 h [14]: 19.5 µM·h
half-life [15]: 100 min
GI50 (MV4-11): 160 nM
Cmax [16]: 4.96 µM
Cmax [17]: 1680 nM
AUC at 24 h [18]: 3.4 µM·h
bioavailability [19]: 26%
half-life [20]: 605 min
AUC at 24 h [21]: 18.4 µM·h
Tmax [22]: 3 min
Tmax [23]: 5 h
Cmax [24]: 11.1 µM
pKi (CDK8/Cyclin C): 8.15
Cmax [25]: 1350 nM
AUC at 24 h [26]: 2.4 µM·h
clearance [27]: 33.3 mL/min/kg
Structure (SMILES): Nc1ncc(-c2cc3ccccc3s2)c(N2CCC3(CCNC3=O)CC2)c1Cl
